This is an account of results in PubChem BioAssay.

The source made the active and inactive calls.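 How the source made its calls, unless noted: active means viability increase at or above a cutoff of the median across tested compounds plus 3 SD (cut at about 8.5% in these data, passing the limit was not always enough); inconclusive means some gains above the cutoff, reason not given; inactive means the rest.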

A short description of one test: S. cerevisiae growth inhibition in restrictive medium, OD615, pilot screen, restrictive growth control, yeast lifespan reduction project (AID 706;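 active means growth inhibition above a set limit, 3 SD over mean compound inhibition, in both replicates, cut at about 43% in these data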;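 further: modified DeaD lifespan yeast strain shifted to restrictive glucose medium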). The conditions noted are these: OD615, 48 h, at 10 µM, hits give high values. The method in brief:
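Buffer or medium: CSMM-D glucose medium. Material: genetically modified Saccharomyces cerevisiae, DeaD replicative lifespan assay strain. Times: 48 h compound exposure at 30 °C. Measured by: optical density at 615 nm.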
Turning to `O=C(Cn1ncc2ccccc21)N1CCc2ccccc21`, the growth inhibition is -14.6% (inactive).
Same read-out and setting: the figure for `O=C(C1CCCN(S(=O)(=O)c2ccccc2)C1)N1CCCCCC1` (centres undefined) is 0% (inactive); for `Cc1cccc(NC(=O)c2ccc(S(=O)(=O)N3CCCCC3)cc2)n1` it is -4% (inactive).
`CC(=O)NC(CCS(C)(=O)=O)C(=O)Nc1cccc(Cl)c1Cl` (centres undefined): the growth inhibition was -13.9% (inactive).
With `Cc1cc(C)c(S(=O)(=O)Nc2nnc(C)s2)c(C)c1`, the growth inhibition is -11.7% (inactive).
Still for that read-out and setting: in the case of `CCC(=O)Nc1nc2ccccc2n1CCN1CCOCC1` it was -0.375% (inactive); in that of `CNC(=O)c1nnc(Cc2ccc(F)cc2)o1`, 1.31% (inactive); in that of `CCSc1nc2c([nH]c3ccccc32)c(=O)n1C`, -9.45% (inactive).
The same measure, in the same setting: the figure for `CCOc1ccccc1NC(=O)CCS(=O)(=O)c1cccc2nonc12` is -21.8% (inactive).
Take `O=C1C2CC=C(Cl)CC2C(=O)N1CC1Cc2ccccc2CO1` (centres undefined): the growth inhibition is 0.875% (inactive).
For `COc1ccc(OC)c2c1CC(C)(C)NC2=O`, the growth inhibition was 7.13% (inactive).
The same measure, in the same setting: the figure for `CCOc1ccc(N(CC(=O)NCc2ccccc2)S(=O)(=O)c2c(C)noc2C)cc1` is -21.6% (inactive).
Still for that read-out and setting: the figure for `COC(=O)C1=C(C)N(C)C(C)=C(C(=O)OC)C1c1cccc(Br)c1` is 0.915% (inactive); for `Cc1ccc(C2CC(c3ccc(Cl)cc3)n3nc(N)nc3N2)cc1` (centres undefined) it is 7.93% (inactive).
`COc1ccc(CNC(=O)CS(=O)Cc2nc(-c3ccccc3C)oc2C)cc1` (centres undefined): the growth inhibition is 10.4% (inactive).
On the same count and under the same terms, the figure for `O=C1CCCC/C1=C\Nc1ccc(Cl)cn1` is 1.26% (inactive); for `C=CCN1C(=Nc2ccccc2)SC/C1=C\C(=O)OC` it is -4.42% (inactive).
Consider `O=C(CC12CC3CC(CC(C3)C1)C2)NCO`, for which the growth inhibition was 5.98% (inactive).
Same read-out and setting: in the case of `COc1ccc(C2C(C(N)=O)=C(C)Nc3nc(-c4ccccc4Cl)nn32)c(OC)c1` (centres undefined) it was -11.2% (inactive); in that of `Nc1c(Br)cc(Br)c(N2CCCC2=O)c1Br`, -7.93% (inactive); in that of `Cc1ccccc1NC(=O)CSc1[nH]c(=O)cc(C)c1C#N`, 11.7% (inactive).
For `O=C(Cn1nc(C(=O)O)c2ccccc2c1=O)NCC1CCCO1` (centres undefined), the growth inhibition is -13.3% (inactive).
In the case of `Cc1cc(C(=O)NCc2ccco2)cs1`, the growth inhibition is -6.79% (inactive).
On the same count and under the same terms, the figure for `Cc1cc(Nc2cccc(Cl)c2C)n2ncnc2n1` is -1.32% (inactive).

A short description of another test: doxorubicin toxicity protection in MRP-1 cells – H69AR cells, CellTiter-Glo, duplicate, MRP-1 activator project, pilot screen (AID 807).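 Further: compound pretreatment 18-22 h then 72 h combined with doxorubicin; 0% = doxorubicin alone and 100% = vehicle without doxorubicin.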 The conditions noted are these: H69AR viability with doxorubicin, CellTiter-Glo luminescence; at 10 µM; hits give high values. In general terms: Cellular ATP, detected with luciferase, serves as a proxy for viable cell number.
In the case of `O=C(CN1CCOCC1)Nc1cc(Cl)ccc1Cl`, the viability increase was -2.37% (inactive).
As to `COc1ccc(S(=O)(=O)Cc2ccc(C(=O)NC(C)C)o2)cc1`, the viability increase is 1.22% (inactive).
As to `CCCCCn1c(CN2CC(C)OC(C)C2)nc2c1c(=O)n(C)c(=O)n2C` (centres undefined), the viability increase was -1.22% (inactive).
The same measure, in the same setting: the figure for `COC(=O)C1CCN(C(=O)c2ccccc2NC(C)=O)CC1` is -0.52% (inactive); for `CCN1CCN(c2cc(C)c3cc(NC(=O)Cc4ccc(OC)c(OC)c4)ccc3n2)CC1` it is -5.64% (inactive).
On the same count and under the same terms, the figure for `CNC(=O)c1cc2cc(OC)ccc2n1CCN(C)C` is -3.65% (inactive); for `COc1ccc(NC(=O)CSc2nnc(-c3ccccn3)n2N)cc1` it is -0.74% (inactive); for `COc1cc(C)c(N(C(C)=O)c2ccccc2)c(C)c1` it is -0.85% (inactive).
Still for that read-out and setting: in the case of `CCc1ccc(N2CCN(C(=O)c3ccc(OC)c(OC)c3)CC2)cc1` it was 2.36% (inactive).
`O=C(C1CCC(CNc2c(N3CCOCC3)c(=O)c2=O)CC1)N1CCN(c2ccccc2)CC1` (centres undefined): the viability increase was -1.19% (inactive).
As for `CC1(C)C(=O)OC(C(=O)c2ccccc2)C(C)(C)C1=O` (centres undefined), the viability increase was 0.07% (inactive).
Same read-out and setting: the figure for `c1ccc(Sc2nc(N3CCCCC3)nc(N3CCCCC3)n2)nc1` is 0.32% (inactive); for `COC(=O)c1nc2n(n1)C(c1cccc(Cl)c1)C1=C(CC(C)(C)CC1=O)N2` (centres undefined) it is -2.72% (inactive); for `CCN(CC)C(=O)Cn1c(=O)n(-c2ccccc2)c(=O)n1CC(=O)N(CC)CC` it is -1.25% (inactive).
Same read-out and setting: the figure for `CN(C)c1ccc(C2N(c3ccc(Cl)cc3)C(=O)C3CCCN32)cc1` (centres undefined) is -1.01% (inactive); for `O=C(CN1C(=O)c2ccccc2C1=O)Nc1cccc2cccnc12` it is -1.1% (inactive).
The same measure, in the same setting: in the case of `O=C(Cn1ncc2ccccc21)N1CCc2ccccc21` it was -3% (inactive).
For `O=C(C1CCCN(S(=O)(=O)c2ccccc2)C1)N1CCCCCC1` (centres undefined), the viability increase was -1.36% (inactive).
For `Cc1cccc(NC(=O)c2ccc(S(=O)(=O)N3CCCCC3)cc2)n1`, the viability increase is 1.43% (inactive).
As to `CC(=O)NC(CCS(C)(=O)=O)C(=O)Nc1cccc(Cl)c1Cl` (centres undefined), the viability increase is -4.63% (inactive).
The same measure, in the same setting: the figure for `Cc1cc(C)c(S(=O)(=O)Nc2nnc(C)s2)c(C)c1` is 3.99% (inactive).
The same measure, in the same setting: in the case of `CCC(=O)Nc1nc2ccccc2n1CCN1CCOCC1` it was -2.15% (inactive).
The same measure, in the same setting: the figure for `CNC(=O)c1nnc(Cc2ccc(F)cc2)o1` is -0.04% (inactive); for `CCSc1nc2c([nH]c3ccccc32)c(=O)n1C` it is -4.7% (inactive).
Take `CCOc1ccccc1NC(=O)CCS(=O)(=O)c1cccc2nonc12`: the viability increase is -4.44% (inactive).
Turning to `O=C1C2CC=C(Cl)CC2C(=O)N1CC1Cc2ccccc2CO1` (centres undefined), the viability increase is 1.29% (inactive).
Same read-out and setting: in the case of `COc1ccc(OC)c2c1CC(C)(C)NC2=O` it was -0.54% (inactive); in that of `CCOc1ccc(N(CC(=O)NCc2ccccc2)S(=O)(=O)c2c(C)noc2C)cc1`, -0.68% (inactive); in that of `COC(=O)C1=C(C)N(C)C(C)=C(C(=O)OC)C1c1cccc(Br)c1`, 0.06% (inactive).
On the same count and under the same terms, the figure for `Cc1ccc(C2CC(c3ccc(Cl)cc3)n3nc(N)nc3N2)cc1` (centres undefined) is -0.27% (inactive).
Take `COc1ccc(CNC(=O)CS(=O)Cc2nc(-c3ccccc3C)oc2C)cc1` (centres undefined): the viability increase is -0.34% (inactive).
`O=C1CCCC/C1=C\Nc1ccc(Cl)cn1`: the viability increase is 1.58% (inactive).
For `C=CCN1C(=Nc2ccccc2)SC/C1=C\C(=O)OC`, the viability increase was -2.34% (inactive).
Still for that read-out and setting: in the case of `O=C(CC12CC3CC(CC(C3)C1)C2)NCO` it was 0.63% (inactive); in that of `COc1ccc(C2C(C(N)=O)=C(C)Nc3nc(-c4ccccc4Cl)nn32)c(OC)c1` (centres undefined), -0.07% (inactive); in that of `Nc1c(Br)cc(Br)c(N2CCCC2=O)c1Br`, -2.68% (inactive).
Same read-out and setting: in the case of `Cc1ccccc1NC(=O)CSc1[nH]c(=O)cc(C)c1C#N` it was -0.42% (inactive).
Regarding `O=C(Cn1nc(C(=O)O)c2ccccc2c1=O)NCC1CCCO1` (centres undefined), the viability increase is -0.44% (inactive).
For `Cc1cc(C(=O)NCc2ccco2)cs1`, the viability increase is -2.37% (inactive).
On the same count and under the same terms, in the case of `Cc1cc(Nc2cccc(Cl)c2C)n2ncnc2n1` it was -1.11% (inactive).
